Activity calls are given as the source filed them. The rule behind the calls is not given here.
Experiments:
[1] = Drug metabolism in MeOH/PBS solution assessed as […] release at 170 uM irradiated with 60 mW laser light by amperometric detection assay; type: functional
Method in brief: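 NO release followed during continuous visible-light irradiation at λexc 405 nm of optically matched solutions in MeOH/PBS (20/80), with the model donor at 170 µM; release profile recorded over irradiation time.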

[2] = system: Staphylococcus aureus; assay: Bactericidal activity against Staphylococcus aureus ATCC 6538 assessed as reduction in bacterial count at 0.25 mM after 30 mins under dark condition by time kill assay relative to control; type: functional; design: scale not given: the % may be the effect or the level left
Method in brief: (§1)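 Time-kill assay with the agent at 0.25 mM final in 5% EtOH/PBS, made from a 0.5 mM solution in 10% EtOH/PBS. Samples ran in duplicate, kept in the dark or illuminated, alongside PBS and 5% EtOH/PBS vehicle controls. Viable bacteria were counted as CFU/mL at set times and expressed as % and log reduction.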

[3] = Drug metabolism in MeOH/PBS solution assessed as […] release at 40 uM irradiated with 60 mW laser light by amperometric detection assay; type: functional
Method in brief: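 NO release was profiled in MeOH/PBS (20/80) at 40 µM under visible light irradiation (λexc = 405 nm), using an optically matched solution of a model NO photodonor for comparison.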

[4] = Drug metabolism in MeOH/PBS solution assessed as […] release by measuring shift in maximum absorption wavelength at 40 uM irradiated with 60 mW laser light by UV-vis absorption spectra analysis; type: functional
[5] = system: Staphylococcus aureus; assay: Bactericidal activity against Staphylococcus aureus ATCC 6538 assessed as reduction in bacterial count at 0.25 mM irradiated with 450 mW xenon light after 10 mins by time kill assay relative to control; type: functional; design: scale not given: the % may be the effect or the level left; method in brief: as §1
[6] = system: Staphylococcus aureus; assay: Bactericidal activity against Staphylococcus aureus ATCC 6538 assessed as log reduction in colony forming units at 0.25 mM after 30 mins under dark condition by time kill assay; type: functional; method in brief: as §1
[7] = system: Staphylococcus aureus; assay: Bactericidal activity against Staphylococcus aureus ATCC 6538 assessed as reduction in bacterial count at 0.25 mM irradiated with 450 mW xenon light up to 30 mins by time kill assay; type: functional, organism-based; method in brief: as §1
[8] = system: Staphylococcus aureus; assay: Bactericidal activity against Staphylococcus aureus ATCC 6538 assessed as log reduction in colony forming units at 0.25 mM irradiated with 450 mW xenon light after 10 mins by time kill assay; type: functional; method in brief: as §1
[9] = system: Staphylococcus aureus; assay: Bactericidal activity against Staphylococcus aureus ATCC 6538 assessed as reduction in bacterial count at 0.25 mM irradiated with 450 mW xenon light after 20 mins by time kill assay relative to control; type: functional; design: scale not given: the % may be the effect or the level left; method in brief: as §1
[10] = system: Staphylococcus aureus; assay: Bactericidal activity against Staphylococcus aureus ATCC 6538 assessed as log reduction in colony forming units at 0.25 mM irradiated with 450 mW xenon light after 20 mins by time kill assay; type: functional; method in brief: as §1
[11] = system: Escherichia coli; assay: Bactericidal activity against Escherichia coli ATCC 10536 assessed as reduction in bacterial count at 0.25 mM after 30 mins under dark condition by time kill assay; type: functional, organism-based; method in brief: as §1
[12] = system: Escherichia coli; assay: Bactericidal activity against Escherichia coli ATCC 10536 assessed as reduction in colony forming units at 0.25 mM irradiated with 450 mW xenon light after 30 mins by time kill assay; type: functional; design: scale not given: the % may be the effect or the level left; method in brief: as §1
[13] = system: Escherichia coli; assay: Bactericidal activity against Escherichia coli ATCC 10536 assessed as log reduction in colony forming units at 0.25 mM irradiated with 450 mW xenon light after 30 mins by time kill assay; type: functional; method in brief: as §1
[14] = Cytotoxicity against human skin fibroblasts at 0.25 mM irradiated with 450 mW xenon light measured after 30 mins; settings: 0.5 h, 250 µM

NCCCNc1ccc([N+](=O)[O-])c(C(F)(F)F)c1
Drug metabolism [1]: Metabolite detected

C[N+](C)(CCO)CCCOc1c2cc(CNc3ccc([N+](=O)[O-])c(C(F)(F)F)c3)cc1Cc1cc(CNc3ccc([N+](=O)[O-])c(C(F)(F)F)c3)cc(c1O)Cc1cc(CNc3ccc([N+](=O)[O-])c(C(F)(F)F)c3)cc(c1OCCC[N+](C)(C)CCO)Cc1cc(CNc3ccc([N+](=O)[O-])c(C(F)(F)F)c3)cc(c1O)C2.[Br-].[Br-]
Activity [2]: 98.9% | Drug metabolism [3]: Metabolite detected | Drug metabolism [4]: Metabolite detected | Activity [5]: 99.2% | Activity [6]: 1.96 log10CFU/ml | Activity [7]: Active | Activity [8]: 2.1 log10CFU/ml | Activity [9]: >99.95% | Activity [10]: >3.31 log10CFU/ml | Activity [11]: inactive | Activity [12]: 93.5% | Activity [13]: 1.2 log10CFU/ml | Activity [14]: < 15%
